This note sets out measurements from ChEMBL document CHEMBL1138871, “Synthesis and HIV-integrase strand transfer inhibition activity of 7-hydroxy[1,3]thiazolo[5,4-b]pyridin-5(4H)-ones” (Bioorg Med Chem Lett, 2006).

Structures are written as SMILES. Some results are limits rather than exact numbers.

This test in a line: Inhibition of recombinant HIV integrase strand transfer activity. On the set-up: species or system Human immunodeficiency virus. In a few lines: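 Recombinant integrase (2 µM) prebound to biotinylated donor DNA (0.66 µM) on streptavidin SPA beads, 5 min 37 °C in 25 mM MOPS pH 7.2, 23 mM NaCl, 10 mM MgCl₂, 10 mM DTT, 10% DMSO. Beads washed and resuspended to 570 nM integrase. Compound (6.7% DMSO final) preincubated 60 min 37 °C. Then [³H] target DNA at 7 nM final added, run 25–45 min 37 °C, EDTA-quenched, read by SPA. Means ± SE.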
Take `COc1ccc(-n2c(=O)c(C(=O)NCc3ccc(F)cc3)c(O)c3ncsc32)cc1`: the IC50 (usually the concentration that inhibits the measured activity by half) was determined as 1 µM. For `Cn1c(=O)c(C(=O)NCc2ccc(Cl)cc2)c(O)c2ncsc21`, the half-inhibitory concentration (IC50) was found to be 2.1 µM. For the compound `COC(=O)c1c(O)c2ncsc2n(Cc2ccc(OC)cc2)c1=O`, the half-inhibitory concentration (IC50) came to 4.2 µM. For `COC(=O)c1c(O)c2ncsc2n(C)c1=O`, the IC50 is greater than 500 µM. Turning to `COC(=O)c1c(O)c2ncsc2n(-c2ccc(OC)cc2)c1=O`, the IC50 is greater than 500 µM.

For the compound `CCn1c(=O)c(C(=O)OC)c(O)c2ncsc21`, the IC50 came out at 1.23 µM. In the case of `COC(=O)c1c(O)c2ncsc2n(C(C)C)c1=O` it was 11 µM; in that of `COC(=O)c1c(O)c2ncsc2n(-c2cccc(SC)c2)c1=O`, greater than 500 µM. Consider `O=C(NCc1ccc(F)cc1)c1c(O)c2ncsc2n(-c2ccccc2)c1=O`, for which the IC50 came out at 0.4 µM.

As to `COC(=O)c1c(O)c2ncsc2n(-c2cccc([N+](=O)[O-])c2)c1=O`, the IC50 was greater than 500 µM.

As for `O=C(NCc1ccc(F)cc1)c1c(O)c2nc(Cc3ccc(F)cc3)sc2n(-c2ccccc2)c1=O`, the IC50 is 4 µM.

Regarding `COC(=O)c1c(O)c2ncsc2n(-c2ccccc2)c1=O`, the IC50 was greater than 500 µM. For `COC(=O)c1c(O)c2ncsc2[nH]c1=O`, the IC50 is greater than 500 µM. In the case of `O=C(NCc1ccc(F)cc1)c1c(O)c2ncsc2n(-c2cccc([N+](=O)[O-])c2)c1=O` it was 17 µM; in that of `CS(=O)(=O)c1cccc(-n2c(=O)c(C(=O)NCc3ccc(F)cc3)c(O)c3ncsc32)c1`, 0.93 µM; in that of `O=C(NCc1ccc(F)cc1)c1c(O)c2ncsc2n(-c2cccc(C(F)(F)F)c2)c1=O`, 7 µM. In the case of `COC(=O)c1c(O)c2nc(Cc3ccc(F)cc3)sc2n(-c2ccccc2)c1=O` it was 282 µM; in that of `CCn1c(=O)c(C(=O)NCc2ccc(F)cc2)c(O)c2ncsc21`, 0.03 µM. Take `O=C(NCc1ccc(F)cc1)c1c(O)c2ncsc2[nH]c1=O`: the IC50 turned out to be 1.5 µM. With `COc1ccc(Cn2c(=O)c(C(=O)NCc3ccc(F)cc3)c(O)c3ncsc32)cc1`, the concentration for half-maximal inhibition (IC50) was found to be 4 µM. In the case of `COC(=O)c1c(O)c2ncsc2n(-c2cccc(C(F)(F)F)c2)c1=O` it was greater than 500 µM; in that of `COC(=O)c1c(O)c2nc(Cc3ccc(F)cc3)sc2n(C)c1=O`, 35 µM; in that of `Cn1c(=O)c(C(=O)NCc2ccc(F)cc2)c(O)c2ncsc21`, 0.7 µM.

On to `CC(C)n1c(=O)c(C(=O)NCc2ccc(F)cc2)c(O)c2ncsc21`, for which the IC50 is 0.19 µM. Take `CSc1cccc(-n2c(=O)c(C(=O)NCc3ccc(F)cc3)c(O)c3ncsc32)c1`: the IC50 turned out to be 7 µM.

For the compound `Cn1c(=O)c(C(=O)NCc2ccc(F)cc2)c(O)c2nc(Cc3ccc(F)cc3)sc21`, the IC50 is 151 µM. With `C[S+]([O-])c1cccc(-n2c(=O)c(C(=O)NCc3ccc(F)cc3)c(O)c3ncsc32)c1` (stereo not drawn), the IC50 turned out to be 2 µM. For `O=C(/C=C(\O)c1nc[nH]n1)c1ccc(Cc2ccc(F)cc2)o1` [S-1360] the value was 0.16 µM.
